Assay results from different studies.
Target: Mitogen-activated protein kinase 9 (MAPK9, Homo sapiens, UniProt P45984)

Structure (SMILES)	assay	conditions	measurement	result
CC(C)(C)c1cc(C=C(C#N)C#N)cc(Br)c1O	enzyme activity, inhibitor	0.5 µM	remaining activity	103%
COc1ncccc1-c1cnn2ccc(N3CCN(C(=O)OC(C)C)CC3)nc12	binding, competition with immobilised ligand	1 µM	remaining binding	100%
Cc1nn(C)cc1-c1nc2c(N3CCN(Cc4ccc(Cl)cc4)CC3)c(Cl)cnc2[nH]1	binding, competition with immobilised ligand	1 µM	remaining binding	100%
Cn1cncc1[C@@](O)(COc1ccc(C#N)cc1-c1ccc(OC(F)(F)F)cc1)c1ccc(C#N)cc1	cell-free assay, competition with immobilised ligand	1 µM	remaining binding	92%
Cn1cc(-c2cccc(N3CCc4c(sc5c4CC(C)(C)C5)C3=O)c2CO)cc(Nc2ccncn2)c1=O	enzyme activity, inhibitor	1 µM	inhibition	12%
O=c1[nH]c2ccccc2n1C1CCN(Cc2ccc(-c3[nH]c4cc5ncnc5cc4nc3-c3ccccc3)cc2)CC1	cell-free assay	0.5 µM	remaining signal	91.9%
Cn1cc(-c2cc(F)cc(N3CCn4c(cc5c4CCCC5)C3=O)c2CO)cc(Nc2ccc(N3CCN(C4COC4)CC3)cn2)c1=O	enzyme activity, inhibitor	0.1 µM	inhibition	1%
Nc1ncc(-c2nc(N3CCOCC3)nc(N3CCOCC3)n2)c(C(F)F)n1	binding, competition with immobilised ligand	10 µM	remaining binding	83%
